# In ChEMBL document CHEMBL4422629, “Discovery of an Orally Bioavailable and Central Nervous System (CNS) Penetrant mGlu7 Negative Allosteric Modulator (NAM) in Vivo Tool Compound: N-(2-(1 H-1,2,4-triazol-1-yl)-5-(trifluoromethoxy)phenyl)-4-(cyclopropylmethoxy)-3-methoxybenzamide (VU6012962)” (J Med Chem, 2019):
# Active and inactive are the calls of the source. The calls are words filed in the database; no cut-off is given here.
# What was measured:
# [1] = target: Metabotropic glutamate receptor 7 (Rattus norvegicus, UniProt P35400); test: Negative allosteric modulation of rat mGlu7 receptor expressed in HEK cells harboring Ga15 assessed as reduction in L-AP4-induced calcium flux preincubated for 142 secs followed by agonist addition and measured after 120 secs by Fluo-4-AM-dye based fluorescence assay; format: functional, cell-based
# Metabotropic glutamate receptor 7, sequence (P35400 whole entry): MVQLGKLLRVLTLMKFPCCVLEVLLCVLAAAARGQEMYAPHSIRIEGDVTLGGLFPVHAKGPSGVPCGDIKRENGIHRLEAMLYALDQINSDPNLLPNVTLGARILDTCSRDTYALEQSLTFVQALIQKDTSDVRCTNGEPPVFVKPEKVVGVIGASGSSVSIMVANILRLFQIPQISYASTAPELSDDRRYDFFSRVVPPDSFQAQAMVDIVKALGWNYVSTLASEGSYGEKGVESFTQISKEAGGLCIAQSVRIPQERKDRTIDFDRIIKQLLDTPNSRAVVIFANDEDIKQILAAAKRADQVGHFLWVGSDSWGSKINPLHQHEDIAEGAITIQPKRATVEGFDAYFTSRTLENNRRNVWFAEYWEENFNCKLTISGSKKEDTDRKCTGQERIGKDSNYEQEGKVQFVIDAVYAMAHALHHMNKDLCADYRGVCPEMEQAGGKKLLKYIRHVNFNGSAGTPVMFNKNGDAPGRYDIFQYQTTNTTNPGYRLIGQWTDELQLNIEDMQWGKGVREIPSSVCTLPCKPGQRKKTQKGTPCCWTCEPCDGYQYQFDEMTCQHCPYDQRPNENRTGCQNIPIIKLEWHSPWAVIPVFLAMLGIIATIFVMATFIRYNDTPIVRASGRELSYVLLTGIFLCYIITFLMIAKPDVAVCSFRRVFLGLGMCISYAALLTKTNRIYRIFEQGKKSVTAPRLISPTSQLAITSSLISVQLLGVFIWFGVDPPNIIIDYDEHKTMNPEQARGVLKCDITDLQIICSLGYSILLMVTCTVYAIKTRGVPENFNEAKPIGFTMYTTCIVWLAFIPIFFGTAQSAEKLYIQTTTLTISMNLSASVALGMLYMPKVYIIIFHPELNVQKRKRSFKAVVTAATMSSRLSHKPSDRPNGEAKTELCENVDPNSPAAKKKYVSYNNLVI
# [2] = Total brain concentration in Sprague-Dawley rat at 30 mg/kg, ip measured at 1 hr post dose by LC/MS/MS analysis; format: ADME, organism-based; conditions: read-out: Drug uptake
# Method in brief: (§1)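 Rat tissue distribution after a single 30 mg/kg ip dose, with compound measured in plasma, brain and CSF. Kp taken as tissue:plasma total ratio. Unbound levels used plasma protein binding and brain homogenate binding fractions.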
# [3] = Unbound fraction in Sprague-Dawley rat brain at 0.2 to 0.25 mg/kg, iv via cassette dosing measured up to 24 hrs post dose by LC/MS/MS analysis; format: ADME, organism-based
# [4] = test system: Mus musculus; test: Anti-anxiety activity in ip dosed C57Bl/6J mouse assessed as increase in total time spent in open arms by elevated zero maze assay; format: functional; conditions: read-out: MED
# Method in brief: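 Mouse elevated zero maze after intraperitoneal dosing at several doses; read-out was total time in open arms. Analysis by one-way ANOVA with Bonferroni post hoc test against vehicle.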
# [5] = test system: Mus musculus; test: Anxiolytic-like activity in C57Bl/6J mouse assessed as suppression of marble burying activity […], ip administered 45 mins before habituation for 15 mins and measured following 30 mins interval by marble burying assay; format: functional, organism-based; conditions: 3 mg/kg, in the assay text read “3 mg/kg” for “15 mg/kg”
# Method in brief: (§2)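 Mouse marble-burying assay, ip dosing of test agent or fluoxetine, counting marbles buried. Analysis by one-way ANOVA with Dunnett's post hoc test against vehicle, plus Grubb's outlier test.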
# [6] = Unbound brain to plasma concentration ratio in Sprague-Dawley rat at 30 mg/kg, ip measured at 1 hr post dose by LC/MS/MS analysis; format: ADME, organism-based; method in brief: as §1
# [7] = Brain to plasma permeability coefficient, Kp of the compound in Sprague-Dawley rat at 30 mg/kg, ip measured at 1 hr post dose by LC/MS/MS analysis; format: ADME, organism-based; method in brief: as §1
# [8] = Plasma concentration in C57Bl/6J mouse at 3 mg/kg, ip measured at 1 hr post dose by LC/MS/MS analysis; format: ADME, organism-based
# Method in brief: (§3)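 Mouse pharmacokinetic assessment at 3 mg/kg ip, sampled at the 1 h time point used in the behavioural tests.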
# [9] = target: Metabotropic glutamate receptor 4 (Homo sapiens, UniProt Q14833); test: Negative allosteric modulation of mGlu4 receptor (unknown origin)
# Metabotropic glutamate receptor 4, sequence (Q14833 whole entry): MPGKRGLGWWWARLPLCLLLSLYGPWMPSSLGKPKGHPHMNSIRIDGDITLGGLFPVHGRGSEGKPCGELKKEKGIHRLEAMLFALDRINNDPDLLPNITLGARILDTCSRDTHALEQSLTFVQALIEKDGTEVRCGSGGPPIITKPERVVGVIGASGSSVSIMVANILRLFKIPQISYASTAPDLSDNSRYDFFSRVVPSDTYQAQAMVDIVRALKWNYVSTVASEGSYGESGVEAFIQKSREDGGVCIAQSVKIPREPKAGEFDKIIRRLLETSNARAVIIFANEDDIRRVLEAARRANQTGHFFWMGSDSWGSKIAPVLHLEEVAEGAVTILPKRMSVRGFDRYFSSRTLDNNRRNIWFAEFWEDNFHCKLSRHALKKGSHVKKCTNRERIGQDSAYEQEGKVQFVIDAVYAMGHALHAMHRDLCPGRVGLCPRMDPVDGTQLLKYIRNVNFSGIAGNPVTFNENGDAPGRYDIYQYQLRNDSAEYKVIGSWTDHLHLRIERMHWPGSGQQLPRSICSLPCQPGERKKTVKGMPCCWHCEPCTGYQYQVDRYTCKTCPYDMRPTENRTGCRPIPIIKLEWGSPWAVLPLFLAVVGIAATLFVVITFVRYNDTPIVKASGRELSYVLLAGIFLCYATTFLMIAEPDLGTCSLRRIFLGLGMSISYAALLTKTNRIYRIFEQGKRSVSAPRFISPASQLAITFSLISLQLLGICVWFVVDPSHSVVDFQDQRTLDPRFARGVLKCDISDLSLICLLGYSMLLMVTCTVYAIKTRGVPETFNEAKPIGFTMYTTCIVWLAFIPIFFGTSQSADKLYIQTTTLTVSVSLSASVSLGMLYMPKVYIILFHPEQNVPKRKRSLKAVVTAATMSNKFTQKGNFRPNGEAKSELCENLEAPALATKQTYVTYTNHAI
# [10] = target: Metabotropic glutamate receptor 3 (Homo sapiens, UniProt Q14832); test: Negative allosteric modulation of mGlu3 receptor (unknown origin)
# Metabotropic glutamate receptor 3, sequence (Q14832 whole entry): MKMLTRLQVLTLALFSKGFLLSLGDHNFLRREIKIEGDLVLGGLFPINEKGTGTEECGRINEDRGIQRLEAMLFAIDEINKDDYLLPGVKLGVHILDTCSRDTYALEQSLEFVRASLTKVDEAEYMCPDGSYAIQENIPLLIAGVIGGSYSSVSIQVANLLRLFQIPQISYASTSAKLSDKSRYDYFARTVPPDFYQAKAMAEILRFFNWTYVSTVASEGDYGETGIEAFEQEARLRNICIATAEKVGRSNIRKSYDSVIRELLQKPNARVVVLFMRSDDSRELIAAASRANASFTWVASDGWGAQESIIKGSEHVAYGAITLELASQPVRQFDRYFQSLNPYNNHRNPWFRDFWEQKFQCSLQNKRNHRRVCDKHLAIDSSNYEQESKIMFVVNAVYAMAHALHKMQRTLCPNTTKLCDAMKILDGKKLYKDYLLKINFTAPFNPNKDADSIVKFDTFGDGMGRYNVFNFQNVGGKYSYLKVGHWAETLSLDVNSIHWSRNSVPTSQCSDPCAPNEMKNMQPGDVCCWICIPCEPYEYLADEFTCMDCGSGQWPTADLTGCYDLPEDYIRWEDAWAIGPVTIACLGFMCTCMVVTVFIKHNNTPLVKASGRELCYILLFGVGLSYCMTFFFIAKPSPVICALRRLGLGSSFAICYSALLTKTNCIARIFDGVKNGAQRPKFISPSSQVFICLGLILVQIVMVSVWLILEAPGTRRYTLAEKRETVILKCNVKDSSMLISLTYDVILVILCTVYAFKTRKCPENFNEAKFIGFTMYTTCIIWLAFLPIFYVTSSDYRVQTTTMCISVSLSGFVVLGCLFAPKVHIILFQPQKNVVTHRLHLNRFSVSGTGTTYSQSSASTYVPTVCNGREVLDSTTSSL
# [11] = Fraction unbound in Sprague-Dawley rat brain at 0.2 to 0.25 mg/kg, iv via cassette dosing measured up to 24 hrs post dose by LC/MS/MS analysis; format: ADME, organism-based
# [12] = Fraction unbound in Sprague-Dawley rat plasma at 0.2 to 0.25 mg/kg, iv via cassette dosing measured up to 24 hrs post dose by LC/MS/MS analysis; format: ADME, organism-based; conditions: for fraction unbound at 24 h: Sprague-Dawley, plasma
# [13] = test system: Mus musculus; test: Anxiolytic-like activity in C57Bl/6J mouse assessed as increase in total time spent in the light side of the chamber at 3 mg/kg, ip measured during 10-min testing period; format: functional, organism-based
# Method in brief: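 Mouse light/dark box at 3 mg/kg ip, with fluoxetine 15 mg/kg ip as reference; read-out was total time in the light side. Analysis by one-way ANOVA with Dunnett's post hoc test against vehicle, plus Grubb's outlier test.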
# [14] = test system: Mus musculus; test: Reduction in locomotive activity in C57Bl/6J mouse assessed as reduction in total distance traveled in maze at 10 mg/kg, ip after 120 secs by elevated zero maze assay; format: ADME, organism-based; conditions: in vivo, 2 min
# Method in brief: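 Elevated zero maze in mice dosed intraperitoneally; locomotion read as total distance traveled. Analysis by one-way ANOVA with Bonferroni post hoc test between doses.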
# [15] = Fraction unbound in Sprague-Dawley rat plasma at 30 mg/kg, ip measured at 1 hr post dose by LC/MS/MS analysis; format: ADME, organism-based; conditions: in vivo
# [16] = Total plasma concentration in Sprague-Dawley rat at 30 mg/kg, ip measured at 1 hr post dose by LC/MS/MS analysis; format: ADME, organism-based; method in brief: as §1
# [17] = target: Metabotropic glutamate receptor 8 (Homo sapiens, UniProt O00222); test: Negative allosteric modulation of mGlu8 receptor (unknown origin)
# Metabotropic glutamate receptor 8, sequence (O00222 whole entry): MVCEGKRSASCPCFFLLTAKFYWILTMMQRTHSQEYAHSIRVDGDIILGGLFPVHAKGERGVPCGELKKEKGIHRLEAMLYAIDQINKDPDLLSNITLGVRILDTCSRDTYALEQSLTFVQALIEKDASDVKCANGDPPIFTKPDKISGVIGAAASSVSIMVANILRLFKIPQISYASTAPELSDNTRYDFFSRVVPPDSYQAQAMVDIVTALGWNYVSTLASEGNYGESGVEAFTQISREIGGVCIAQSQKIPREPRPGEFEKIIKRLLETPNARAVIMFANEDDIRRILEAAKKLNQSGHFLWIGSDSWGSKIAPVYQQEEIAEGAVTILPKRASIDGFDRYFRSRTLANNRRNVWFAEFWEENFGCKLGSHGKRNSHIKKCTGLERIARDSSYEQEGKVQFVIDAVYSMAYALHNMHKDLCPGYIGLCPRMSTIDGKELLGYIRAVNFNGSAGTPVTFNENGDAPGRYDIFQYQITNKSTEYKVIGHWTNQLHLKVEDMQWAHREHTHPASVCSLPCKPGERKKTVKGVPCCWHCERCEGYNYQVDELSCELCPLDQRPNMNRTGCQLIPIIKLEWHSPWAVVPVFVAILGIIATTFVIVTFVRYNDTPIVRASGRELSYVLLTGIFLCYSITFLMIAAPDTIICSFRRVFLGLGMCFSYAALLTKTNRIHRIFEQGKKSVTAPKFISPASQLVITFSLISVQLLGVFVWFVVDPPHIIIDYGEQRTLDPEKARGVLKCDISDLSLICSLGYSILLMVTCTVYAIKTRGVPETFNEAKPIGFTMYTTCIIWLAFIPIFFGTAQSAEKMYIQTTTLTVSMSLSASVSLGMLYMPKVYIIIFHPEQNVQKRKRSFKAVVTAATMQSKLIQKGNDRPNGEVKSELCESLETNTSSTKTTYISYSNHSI
# [18] = Total brain concentration in Sprague-Dawley rat at 0.2 to 0.25 mg/kg, iv via cassette dosing measured up to 24 hrs post dose by LC/MS/MS analysis; format: ADME, organism-based; conditions: read-out: Drug uptake
# Method in brief: (§4)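 Rat IV cassette study of plasma:brain levels. Brain Kp taken as total brain:plasma; Kp,uu corrected with the rat brain homogenate unbound fraction.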
# [19] = Ratio of drug level in Sprague-Dawley rat cerebrospinal fluid at 30 mg/kg, ip measured at 1 hr post dose by LC/MS/MS analysis to Negative allosteric modulation of rat mGlu7 receptor expressed in HEK cells harboring Ga15; format: ADME, organism-based; conditions: in vivo
# [20] = target: Metabotropic glutamate receptor 1 (Homo sapiens, UniProt Q13255); test: Negative allosteric modulation of mGlu1 receptor (unknown origin)
# [21] = test system: Mus musculus; test: Anxiolytic-like activity in C57Bl/6J mouse assessed as suppression of marble burying activity at 3 mg/kg, ip administered 45 mins before habituation for 15 mins and measured following 30 mins interval by marble burying assay; format: functional, organism-based; method in brief: as §2
# [22] = Oral bioavailability in Sprague-Dawley rat at 10 mg/kg measured up to 24 hrs by LC-MS/MS analysis; format: ADME, organism-based; conditions: in vivo
# Method in brief: (§5)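 Rat discrete pharmacokinetics after iv and po (10 mg/kg) dosing, giving plasma clearance, Vss, half-life and oral bioavailability.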
# [23] = CSF to plasma permeability coefficient, Kp of the compound in Sprague-Dawley rat at 30 mg/kg, ip measured at 1 hr post dose by LC/MS/MS analysis; format: ADME, organism-based; method in brief: as §1
# [24] = target: Metabotropic glutamate receptor 6 (Homo sapiens, UniProt O15303); test: Negative allosteric modulation of mGlu6 receptor (unknown origin)
# [25] = Unbound brain concentration in Sprague-Dawley rat at 0.2 to 0.25 mg/kg, iv via cassette dosing measured up to 24 hrs post dose by LC/MS/MS analysis; format: ADME, organism-based; conditions: in vivo; method in brief: as §4
# [26] = target: 5-hydroxytryptamine receptor 2B (Homo sapiens) (UniProt P41595); test: Binding affinity to cloned human 5-HT2B expressed in CHO-K1 cell membranes by radioligand displacement assay
# 5-hydroxytryptamine receptor 2B (Homo sapiens), sequence (P41595 whole entry): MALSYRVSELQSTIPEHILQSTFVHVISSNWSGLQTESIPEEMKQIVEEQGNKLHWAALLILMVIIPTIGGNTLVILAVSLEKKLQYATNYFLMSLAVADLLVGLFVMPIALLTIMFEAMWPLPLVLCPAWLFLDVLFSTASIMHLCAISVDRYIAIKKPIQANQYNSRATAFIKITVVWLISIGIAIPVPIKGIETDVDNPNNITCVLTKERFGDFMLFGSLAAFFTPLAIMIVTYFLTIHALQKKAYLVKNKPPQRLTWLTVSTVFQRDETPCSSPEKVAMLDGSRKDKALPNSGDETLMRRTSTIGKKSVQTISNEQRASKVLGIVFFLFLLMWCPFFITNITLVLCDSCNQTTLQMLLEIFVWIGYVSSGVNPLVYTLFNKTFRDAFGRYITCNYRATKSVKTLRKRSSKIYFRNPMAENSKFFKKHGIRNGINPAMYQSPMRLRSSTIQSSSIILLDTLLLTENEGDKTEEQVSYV
# Method in brief: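 Eurofins lead profiling panel of 68 GPCRs, ion channels and transporters, tested at 10 μM and read as percent activity.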
# [27] = Drug level in Sprague-Dawley rat cerebrospinal fluid at 30 mg/kg, ip measured at 1 hr post dose by LC/MS/MS analysis; format: ADME, organism-based; conditions: read-out: Drug uptake; method in brief: as §1
# [28] = Brain to plasma permeability coefficient, Kp of the compound in Sprague-Dawley rat at 0.2 to 0.25 mg/kg, iv via cassette dosing measured up to 24 hrs post dose by LC/MS/MS analysis; format: ADME, organism-based; method in brief: as §4
# [29] = Ratio of drug level in C57Bl/6J mouse cerebrospinal fluid at 3 mg/kg, ip measured at 1 hr post dose by LC/MS/MS analysis to negative allosteric modulation of rat mGlu7 receptor expressed in HEK cells harboring Ga15; format: ADME, organism-based; conditions: in vivo
# [30] = target: Metabotropic glutamate receptor 5 (Homo sapiens, UniProt P41594); test: Negative allosteric modulation of mGlu5 receptor (unknown origin)
# [31] = Volume of distribution at steady state in Sprague-Dawley rat at 0.2 mg/kg, iv or 10 mg/kg, po measured up to 24 hrs by LC-MS/MS analysis; format: ADME, organism-based; conditions: in vivo; method in brief: as §5
# [32] = Unbound brain-to-plasma concentration ratio in Sprague-Dawley rat brain at 0.2 to 0.25 mg/kg, iv via cassette dosing measured up to 24 hrs post dose by LC/MS/MS analysis; format: ADME, organism-based; method in brief: as §4
# [33] = Fraction unbound in Sprague-Dawley rat brain at 30 mg/kg, ip measured at 1 hr post dose by LC/MS/MS analysis; format: ADME, organism-based; conditions: in vivo
# [34] = Fraction unbound in mouse plasma at 0.2 to 0.25 mg/kg, iv via cassette dosing measured up to 24 hrs post dose by LC/MS/MS analysis; format: ADME, organism-based
# [35] = Drug level in C57Bl/6J mouse cerebrospinal fluid at 3 mg/kg, ip measured at 1 hr post dose by LC/MS/MS analysis; format: ADME, organism-based; conditions: read-out: Drug uptake; method in brief: as §3
# [36] = Half life in Sprague-Dawley rat at 0.2 mg/kg, iv or 10 mg/kg, po measured up to 24 hrs by LC-MS/MS analysis; format: ADME, organism-based; conditions: in vivo; method in brief: as §5
# [37] = target: Metabotropic glutamate receptor 2 (Homo sapiens, UniProt Q14416); test: Negative allosteric modulation of mGlu2 receptor (unknown origin)
# Metabotropic glutamate receptor 2, sequence (Q14416 whole entry): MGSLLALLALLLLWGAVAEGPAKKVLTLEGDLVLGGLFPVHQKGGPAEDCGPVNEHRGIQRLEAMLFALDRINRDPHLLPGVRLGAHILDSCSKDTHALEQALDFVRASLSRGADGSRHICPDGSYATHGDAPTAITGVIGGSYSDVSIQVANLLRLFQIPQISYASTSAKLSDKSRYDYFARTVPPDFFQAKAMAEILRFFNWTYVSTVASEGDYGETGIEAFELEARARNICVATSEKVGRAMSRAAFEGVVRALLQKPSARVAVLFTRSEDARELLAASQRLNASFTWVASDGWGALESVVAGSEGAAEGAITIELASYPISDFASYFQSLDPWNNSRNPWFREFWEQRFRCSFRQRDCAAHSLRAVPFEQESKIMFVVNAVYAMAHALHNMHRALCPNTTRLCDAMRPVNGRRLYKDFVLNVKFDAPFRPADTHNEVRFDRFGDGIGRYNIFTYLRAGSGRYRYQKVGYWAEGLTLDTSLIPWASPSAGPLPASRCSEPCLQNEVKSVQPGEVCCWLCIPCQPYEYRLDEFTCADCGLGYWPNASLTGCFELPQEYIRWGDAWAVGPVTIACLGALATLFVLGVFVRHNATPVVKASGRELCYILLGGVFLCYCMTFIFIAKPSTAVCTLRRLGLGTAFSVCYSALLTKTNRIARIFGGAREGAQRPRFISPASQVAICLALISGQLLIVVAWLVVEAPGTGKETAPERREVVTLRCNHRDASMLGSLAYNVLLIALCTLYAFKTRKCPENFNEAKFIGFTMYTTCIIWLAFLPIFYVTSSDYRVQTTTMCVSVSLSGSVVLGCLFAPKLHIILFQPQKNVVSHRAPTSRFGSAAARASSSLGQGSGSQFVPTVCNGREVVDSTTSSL
# [38] = test system: Mus musculus; test: Anxiolytic-like activity in C57Bl/6J mouse assessed as increase in total time spent in the light side of the chamber at 15 mg/kg, ip measured during 10-min testing period; format: functional, organism-based
# Method in brief: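 Mouse light/dark box anxiety model; single ip dose with a 1 h treatment time before testing. Read-out is total time spent in the light side of the chamber versus vehicle-treated controls. Groups compared by one-way ANOVA with Dunnett's post hoc test; all data points screened with Grubb's outlier test.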
structure (smiles),measurement,setting,value
COc1cc(C(=O)Nc2cc(OC(F)(F)F)ccc2-n2cncn2)ccc1OCC(C)C,IC50,[1],1.2 µM
COc1cc(C(=O)Nc2cc(OC(F)(F)F)ccc2-n2cncn2)ccc1OCC1CC1,concentration at 1 h,[2],745 nM
same,fraction unbound at 24 h,[3],0.009
same,minimal effective dose,[4],3 mg/kg
same,Activity,[5],Active
same,"K(p,uu,brain)",[6],0.38
same,Kp,[7],1.24
same,concentration at 1 h,[8],303 nM
same,IC50,[9],> 10 µM
same,IC50,[10],> 10 µM
same,fraction unbound at 24 h,[11],0.009
same,Fu,"[12]; in vivo, 24 h",0.028
same,Activity,[13],Active
same,Activity,[14],Toxic
same,Cp(f),[15],16.7 nM
same,concentration at 1 h,[16],598 nM
same,IC50,[17],> 10 µM
same,concentration at 24 h,[18],375 nM
same,IC50,[1],0.35 µM
same,Ratio,[19],3.8
same,IC50,[20],> 10 µM
same,Activity,[21],Active
same,F,[22],74.9%
same,Kp,[23],2.15
same,IC50,[24],> 10 µM
same,Drug uptake(free),[25],3.4 nM
same,Activity,[26],> 50%
same,concentration at 1 h,[27],1300 nM
same,Kp,[28],2.35
same,Ratio,[29],2.5
same,IC50,[30],> 10 µM
same,Vdss,[31],1.9 L/kg
same,"K(p,uu,brain)",[32],0.75
same,Drug uptake(free),[33],6.4 nM
same,fraction unbound at 24 h,[34],0.026
same,concentration at 1 h,[35],883 nM
same,t1/2,[36],40 min
same,IC50,[37],> 10 µM
COc1ccc(CNc2cc(Cl)ccc2-n2cncn2)cc1OC,IC50,[1],7.9 µM
COc1ccc(CCCNc2cc(OC(F)(F)F)ccc2-n2cncn2)cc1OC,fraction unbound at 24 h,[3],< 0.003
same,fraction unbound at 24 h,[12],0.01 to 0.03
same,IC50,[1],1.6 µM
COc1cc(F)c(CCCNc2cc(OC(F)(F)F)ccc2-n2cncn2)cc1OC,fraction unbound at 24 h,[3],< 0.003
same,fraction unbound at 24 h,[12],0.01 to 0.03
same,IC50,[1],1.3 µM
COc1ccc(CCCNc2cc(Cl)ccc2-n2cncn2)cc1OC,IC50,[1],> 10 µM
COc1cc(F)c(OCCNc2cc(Cl)ccc2-n2cncn2)cc1OC,IC50,[1],> 10 µM
COc1ccc(CNc2cc(OC(F)(F)F)ccc2-n2cncn2)cc1OC,fraction unbound at 24 h,[3],< 0.003
same,fraction unbound at 24 h,[12],0.01 to 0.03
same,IC50,[1],5.9 µM
CNCCC(Oc1ccc(C(F)(F)F)cc1)c1ccccc1 (centres undefined),Activity,[38],Active
COc1cc(C(=O)Nc2cc(OC(F)(F)F)ccc2-n2cncn2)ccc1OCC1CCCC1,IC50,[1],2.8 µM
COc1cc(C(=O)Nc2cc(OC(F)(F)F)ccc2-n2cncn2)ccc1OCc1ccccc1,IC50,[1],3.1 µM
COc1cc(F)c(CCCNc2cc(Cl)ccc2-n2cncn2)cc1OC,IC50,[1],> 10 µM
COc1cc(F)c(OCCNc2cc(OC(F)(F)F)ccc2-n2cncn2)cc1OC,fraction unbound at 24 h,[3],< 0.003
same,fraction unbound at 24 h,[12],0.01 to 0.03
same,IC50,[1],1.2 µM
COc1cc(C(=O)Nc2cc(OC(F)(F)F)ccc2-n2cncn2)ccc1OCC(F)(F)F,IC50,[1],> 30 µM
COc1cc(C(=O)Nc2cc(OC(F)(F)F)ccc2-n2cncn2)ccc1OCC1CCC1,IC50,[1],1.4 µM
